Sampled rows, rich in hits. Any-hit rate of the full collection: about 2.8%.
E-selectin induc: E-selectin induction on HUVECs; HUVEC E-selectin immunofluorescence imaging; normalized: neutral wells 0, TNF-alpha wells 100; activation, % at 7.58 µM; actives 0.37% (n = 260,000); AID 686992;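 active means mean E-selectin-positive cell signal at least 10% of the positive control, reached in at least 60% of replicates, without over 20% cell loss; inconclusive means no rule given, readout overlaps actives, possibly toxicity-flagged; inactive means the rest, including those meeting only one limit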
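Test system: HUVEC; input: 3,000 HUVEC/well; measured by: immunofluorescence imaging; read-out: % PE-positive cells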
SIRT5 inh: inhibitors of human sirtuin-5 desuccinylase; actives 1.1% (n = 330,000); Q9NXA8; Purified SirT5, succinyl-peptide AMC, trypsin-coupled fluorescence; inhibition, % at 15 µM; AID 652115; in the data active means inhibition above about 15%; inconclusive means no clear call, values can overlap the other calls
Target sequence (Q9NXA8 whole entry, looked up): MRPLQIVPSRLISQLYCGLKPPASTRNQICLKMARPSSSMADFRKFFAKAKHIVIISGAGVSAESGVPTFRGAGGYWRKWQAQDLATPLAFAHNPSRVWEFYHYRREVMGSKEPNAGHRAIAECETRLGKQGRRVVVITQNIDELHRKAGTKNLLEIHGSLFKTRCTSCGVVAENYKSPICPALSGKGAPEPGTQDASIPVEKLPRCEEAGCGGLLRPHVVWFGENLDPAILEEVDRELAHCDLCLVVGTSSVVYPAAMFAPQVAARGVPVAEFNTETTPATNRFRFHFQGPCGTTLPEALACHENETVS
DENV2 CPE rescue: inhibitors of DENV2 cytopathic effect. DENV2-infected cells, cytopathic effect rescue, plate reader. CPE inhibition, % at 9.99 µM. actives 1.7% (n = 350,000); in the data active means CPE inhibition above about 20%, passing the limit was not always enough; inconclusive means no clear call, values can overlap the other calls; tested in BHK-21 cells;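 further: 0% = median of neutral control wells and 100% = median of positive control wells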
Active calls of the source: *; ? = inconclusive; . = no result shown; ! = a repeat was not active.

SMILES	E-selectin induc	SIRT5 inh	DENV2 CPE rescue
Cc1ccccc1S(=O)(=O)NCC[C@H]1CC[C@H](NC(=O)C2CCCCC2)[C@@H](CO)O1	-0.4	-1.7	-5.1
CO[C@H]1CN(C)C(=O)c2ccc(NC(=O)C3CCOCC3)cc2OC[C@@H](C)N(C(=O)c2ccccc2)C[C@@H]1C	0.2	.	.
CCCNC(=O)[C@@H]1[C@@H](CO)[C@@H]2Cn3c(ccc(-c4ccccc4)c3=O)[C@@H]2N1CC1CC1	1.5	0.2	?
COc1ccc2c3c([nH]c2c1)[C@H](CO)N(C(=O)c1ccccc1)CC31CCN(C(=O)Nc2cccc(F)c2)CC1	-0.1	.	-6.3
C[C@@H]1CN([C@H](C)CO)C(=O)c2cccc(NS(=O)(=O)c3ccccc3)c2O[C@@H]1CN(C)C(=O)NC1CCCCC1	0.0	-4.3	15.4
Cc1ccccc1-c1ccc(CN2C(C)C(=O)N(Cc3cn(Cc4ccco4)nn3)CCS2(=O)=O)cc1 (centres undefined)	0.0	-0.1	12.3
N[C@@H](Cc1cc(I)c(O)c(I)c1)C(=O)O	-0.2	32.9*	-1.7
CCN1[C@@H]2c3ccc(-c4ccccc4OC)c(=O)n3C[C@@H]2[C@@H](CO)[C@@H]1C(=O)NCCCN(C)C	0.2	-1.0	-0.9
C[C@@H]1CN([C@H](C)CO)C(=O)c2cc(NS(=O)(=O)c3ccc(F)cc3)ccc2O[C@H]1CN(C)Cc1ccc(-c2ccccc2)cc1	0.1	10.6	30.3*
CCN1C(=O)/C(=C/C=C2/Sc3ccc4ccccc4c3N2CCO)SC1=S	33.9*	.	-0.8
O=C(c1ccccc1)N1CCN(C(=O)c2ccc3c(c2)OCO3)CC1	0.0	-3.6	-5.9
COc1ccc(S(=O)(=O)N(C)C[C@H]2Oc3ccc(NC(=O)CCC(F)(F)F)cc3CC(=O)N([C@H](C)CO)C[C@H]2C)cc1	1.2	-4.4	1.3
COc1ccccc1NCCC(=O)O	-0.3	-2.2	2.3
O=C(c1ccccc1)N1CC[C@@H]2[C@@H](CO)Nc3ccc(-c4ccccc4F)cc3[C@@H]21	0.1	1.3	33.1*
CN1C[C@@H]2[C@H](c3ccccc31)[C@H](CO)N2Cc1ccccc1F	-0.5	3.9	15.7
CCCC#Cc1ccc2c(c1)O[C@@H](CN(C)S(=O)(=O)c1cccc(F)c1)[C@@H](C)CN([C@H](C)CO)S2(=O)=O	-0.2	1.0	6.1
C[C@@H]1CN([C@H](C)CO)C(=O)Cc2cc(NS(=O)(=O)c3cccs3)ccc2O[C@H]1CN(C)Cc1ccccc1	0.1	4.9	0.2
CCCCNC(=O)c1onc(CSc2cccc(OCC)c2)c1C(=O)O	0.0	.	24.0*
CCOC(=O)N/N=C/c1cc(C)n(-c2cccc3ccccc23)c1C	0.8	-2.0	37.2*
O=C(c1ccccn1)N1CC[C@H]2[C@H](CO)Nc3ccc(-c4ccc(F)cc4)cc3[C@H]21	0.7	.	-3.3
COc1ccccc1CNC(=O)C[C@H]1CC[C@H](NC(C)=O)[C@@H](CO)O1	-0.5	4.4	0.0
O=C(C[C@@H]1C[C@H]2c3cc(NS(=O)(=O)c4ccc(F)cc4)ccc3O[C@H]2[C@H](CO)O1)NCc1ccccc1F	-0.2	3.1	-0.7
CCC(=O)N1CC2(C1)[C@H](c1ccc(-c3ccc(F)cc3)cc1)[C@H](CO)N2C(=O)CC	-0.1	1.7	-6.6
CCCN1C[C@@H](C)[C@@H](OC)CN(C)C(=O)c2ccc(NC(=O)C3CC3)cc2OC[C@H]1C	-0.4	11.1	-1.5
CCC(=O)Nc1ccc2c(c1)C(=O)N(C)[C@@H]1CC[C@H](CC(=O)NCCc3ccccc3)O[C@H]1CO2	0.1	-2.4	5.6
SMILES	E-selectin induc	SIRT5 inh	DENV2 CPE rescue
Cc1ccc(NC2=C(Cl)C(=O)c3ccccc3C2=O)cc1	1.9	-2.6	83.3*
CN1CCN(C(=O)C[C@H]2CC[C@@H](NC(=O)Cc3ccccn3)[C@H](CO)O2)CC1	0.7	2.1	8.9
CSc1cccc(CN2CCN(Cc3ccc(F)c(F)c3)C(CCO)C2)c1 (centres undefined)	.	15.6*	.
COc1cccc(-c2ccc3c(c2)[C@@H]2[C@@H](CCN2S(=O)(=O)c2ccccc2OC)[C@H](CO)N3C)c1	-0.4	9.2	-17.4
C[C@H](CO)N1C[C@H](C)[C@H](CN(C)CC2CCCCC2)Oc2ccc(NC(=O)NC3CCCCC3)cc2C1=O	.	-2.2	29.1*
CO[C@H]1CN(C)C(=O)c2cc(NC(=O)c3ccc4c(c3)OCO4)ccc2OC[C@H](C)NC[C@@H]1C	7.7	.	.
C[C@@H]1CN([C@@H](C)CO)C(=O)c2cc(NS(=O)(=O)c3cn(C)cn3)ccc2O[C@@H](C)CCCCO[C@H]1CN(C)S(=O)(=O)c1ccc(F)cc1	.	-0.4	16.0
O=C(c1cc2nc(-c3ccccc3)cc(C(F)(F)F)n2n1)N1CCCC1	-0.5	21.3*	.
CNC[C@@H]1OCCCC[C@H](C)Oc2ccc(NC(=O)c3ccccc3)cc2C(=O)N([C@@H](C)CO)C[C@H]1C	0.0	1.9	0.1
COc1ccc2cc3cc(C(=O)NCCC(C)C)oc3nc2c1	0.0	-56.6	3.4
C[C@H]1CCCCO[C@H](CN(C)S(=O)(=O)c2ccc(F)cc2)[C@@H](C)CN([C@@H](C)CO)C(=O)c2cc(NC(=O)c3ccccc3)ccc2O1	-0.1	8.0	4.3
Cc1c(OCC(=O)N2C[C@H]3C[C@@H](C2)c2cccc(=O)n2C3)ccc2c3c(c(=O)oc12)CCCC3	.	3.5	-17.8
CC(C)c1ccc(Nc2ccc(C(=O)O)cc2[N+](=O)[O-])cc1	1.9	30.4*	10.1
C[C@@H]1CN([C@H](C)CO)C(=O)c2cc(NC(=O)Nc3ccccc3)ccc2O[C@@H](C)CCCCO[C@H]1CN(C)Cc1ccccc1	.	4.2	17.3
COc1ccc(/C=C2\C(=O)NC(=O)c3ccccc32)cc1OC	-0.1	.	-6.1
NC(=O)CSc1nc2ccccc2n1-c1ccccc1	.	26.1*	.
CN(C)C(=O)[C@H]1[C@H](CO)[C@H]2Cn3c(ccc(C4=CCCCC4)c3=O)[C@@H]1N2Cc1ccncc1	-0.2	-30.0	35.7*
COc1ccc(-c2ccc3n(c2=O)C[C@H]2[C@H](CO)[C@@H](C(=O)NCCN4CCCC4)N(C)[C@@H]32)cc1	0.0	-25.2	-2.1

Assay outcomes (PubChem)
